Bioassay records as filed in PubChem.
Only some compounds are listed: those with a hit (about 2.6% of all), similar ones and a draw of the others.
mABHD4 FP: ABHD4 (mouse) inhibition, primary FP screen. Q8VD66. actives 0.54% (n = 370,000). inhibition, % at 8.92 µM. purified mABHD4, FP-Rh probe fluorescence polarization;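 active = inhibition exceeding the mean over every tested compound plus 3 SD, cut at about 30% in these data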;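 also: 0% = plate median of compound wells and 100% = S159A mutant with DMSO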
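system = mouse ABHD4 enzyme, wild type | medium = HEPES pH 7.0, NaCl, Pluronic buffer | also added = FP-Rh probe | incubation = Enzyme–compound pre-incubation 45 min, then probe 60 min, both 25 °C | technique = fluorescence polarization, excitation 525 nm, emission 598 nm, BODIPY TMR filters | controls = S159A mutant high control, sample median low control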
SIAE primary: inhibitors of human sialic acid acetylesterase SIAE. SIAE FP-Rh probe binding, fluorescence polarization. inhibition, % at 9.66 µM. actives 0.69% (n = 370,000). AID 1053197;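 active = inhibition above a cutoff: mean of compounds within the control limits plus 3 SD of those, cut at about 17% in these data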;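 also: 0% = plate median of compound wells and 100% = probe without SIAE protein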
Target sequence (Q9HAT2 whole entry, looked up): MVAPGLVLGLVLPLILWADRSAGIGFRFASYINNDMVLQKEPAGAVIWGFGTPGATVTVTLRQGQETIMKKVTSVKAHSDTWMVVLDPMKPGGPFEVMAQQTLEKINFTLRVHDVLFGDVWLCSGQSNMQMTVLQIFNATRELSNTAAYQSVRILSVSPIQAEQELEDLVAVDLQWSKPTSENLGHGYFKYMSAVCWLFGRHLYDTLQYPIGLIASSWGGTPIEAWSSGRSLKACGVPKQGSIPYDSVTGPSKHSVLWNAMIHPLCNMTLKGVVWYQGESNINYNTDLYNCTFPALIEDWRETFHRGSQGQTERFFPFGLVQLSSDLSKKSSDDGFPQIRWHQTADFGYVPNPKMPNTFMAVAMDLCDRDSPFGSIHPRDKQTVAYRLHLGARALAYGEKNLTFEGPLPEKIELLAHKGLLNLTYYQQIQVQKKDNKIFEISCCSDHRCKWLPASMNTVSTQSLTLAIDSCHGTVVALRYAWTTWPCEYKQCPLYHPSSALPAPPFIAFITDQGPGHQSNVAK
PRMT1 inh: inhibitors of human PRMT1. Q99873. recombinant PRMT1, activity-based probe fluorescence polarization. inhibition, % at 2.79 µM. actives 1.3% (n = 370,000). AID 652257;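 active = inhibition above about 21% made by adding two undisclosed values, limit read from the data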
TCR CD3 inh: human TCR-CD3 binding inhibition. TAMRA-labeled TCR probe fluorescence, biochemical. inhibition, % at 9.4 µM. actives 0.37% (n = 360,000). AID 651800;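 also: recombinant mutant TCR 2C K166C tagged with TAMRA read by polarization; 0% = receptor in buffer alone and 100% = receptor with positive control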
HTRA1 inh: blocks human HTRA1 serine peptidase. Q92743. recombinant HTRA1, FP-rhodamine activity-based probe, fluorescence polarization. inhibition, % at 5.96 µM. actives 0.5% (n = 340,000). AID 504803; in the data active = inhibition above about 36%;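 also: 0% = enzyme with DMSO and 100% = wells lacking enzyme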
HTRA1 conf: confirmation of human HTRA1 inhibitors | shares compounds with HTRA1 inh | recombinant HTRA1, FP-rhodamine activity-based probe, fluorescence polarization | inhibition, % at 5.96 µM | actives 66% (n = 1,600) | AID 540248;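 active = mean inhibition over three repeats above a set limit taken from the earlier primary screen, cut at about 37% in these data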;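 also: 0% = HTRA1 with DMSO and 100% = wells lacking HTRA1; inhibitors block probe binding so polarization drops and inhibition rises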
BSA probe FL: counter-screen for TCR-CD3 interaction inhibitors: BSA probe; shares compounds with TCR CD3 inh; TAMRA-labeled BSA probe fluorescence counterscreen; inhibition, % at 9.4 µM; actives 10% (n = 1,200); AID 652035; in the data active = inhibition above about 23%;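 also: 0% = buffer low control and 100% = reference high control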
TCR-CD3 inh conf: confirmation of human TCR-CD3 interaction inhibitors; actives 48% (n = 1,200); inhibition, % at 9.4 µM; shares compounds with TCR CD3 inh; AID 652036; TAMRA-labeled TCR probe fluorescence binding assay
PRMT1 inh conf: PRMT1 (human) inhibition, FP confirmation | shares compounds with PRMT1 inh | recombinant His-PRMT1, activity-based probe fluorescence polarization | inhibition, % at 2.79 µM | actives 42% (n = 3,300) | AID 687036;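 active = mean inhibition across replicates above the hit cutoff derived for the earlier primary screen, cut at about 22% in these data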
mABHD4 conf: confirmation of mouse ABHD4 inhibitors; inhibition, % at 8.92 µM; actives 55% (n = 1,800); purified mABHD4, FP-Rh probe fluorescence polarization; shares compounds with mABHD4 FP;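 active = mean inhibition across replicates above the hit cutoff set in the primary screen, cut at about 30% in these data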;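 also: 0% = wild-type ABHD4 with DMSO and 100% = catalytically dead S159A mutant with DMSO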
SIAE confirm: human SIAE inhibition, confirmation | AID 1117263 | SIAE FP-Rh activity-based probe, fluorescence polarization | shares compounds with SIAE primary | actives 13% (n = 2,300) | inhibition, % at 9.66 µM;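 active = mean inhibition of the replicates above the hit cutoff set in the primary screen, cut at about 17% in these data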;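 also: 0% = SIAE with DMSO and probe and 100% = probe without SIAE; inhibitors lower polarization as more probe stays unbound to SIAE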
* hit, by the source's call; nt = not tested or not shown. Rule as the data show it, unless noted: active = inhibition above about 19%; inactive = the rest.

SMILES	mABHD4 FP	SIAE primary	PRMT1 inh	TCR CD3 inh	HTRA1 inh	HTRA1 conf	mABHD4 conf	SIAE confirm	others
Cc1sc2nc(CSCC(=O)Nc3ccc(C(F)(F)F)cc3)[nH]c(=O)c2c1C	-3	15	4	-2	-6	nt	nt	nt
CCOC(=O)C1Nc2ccc(Br)cc2C2C=CCC12 (stereo unspecified)	53*	20*	30*	-4	65*	2	52*	6	PRMT1 inh conf=26*
O=C1C=CC(=O)c2c(O)c(CO)c(CO)c(O)c21	62*	53*	50*	78*	46*	57*	nt	44*	BSA probe FL=-3;TCR-CD3 inh conf=59*
O=C1CC(NNc2ccccc2)C(=O)N1c1ccccc1 (stereo unspecified)	9	-6	1	1	-3	nt	nt	nt
CCC1(C(=O)OC)NC(c2ccco2)C2C(=O)N(c3ccccc3)C(=O)C21 (stereo unspecified)	-2	0	2	1	3	nt	nt	nt
Cc1ccc(-c2cc(C(=O)Nc3ccncc3)c3ccccc3n2)cc1	2	-3	-3	6	-13	nt	nt	nt
CCn1c(CSc2n[nH]c(N)n2)nc2cc(C(=O)O)ccc21	19	36*	2	94*	43*	67*	nt	31*	BSA probe FL=137*;TCR-CD3 inh conf=97*
Cc1[nH]n(-c2ncc(-c3ccccc3)s2)c(=O)c1C(c1ccc(Br)cc1)C(C#N)C#N (stereo unspecified)	51*	24*	3	4	39*	30	43*	10
O=C1C(Nc2ccc(O)cc2)=C/C(=N/S(=O)(=O)c2cccs2)c2ccccc21	73*	21*	13	-6	64*	74*	81*	5
CCOc1ccc(Nc2ccc(N)c(S(=O)(=O)O)c2)cc1	107*	21*	36*	42*	93*	53*	55*	9	BSA probe FL=2;TCR-CD3 inh conf=21*;PRMT1 inh conf=10
CCCC(=O)NC(c1ccc(OC)c(OC)c1)c1cc(Cl)c2cccnc2c1O (stereo unspecified)	7	20*	-2	-2	46*	66*	nt	12
CN=c1scc(C)n1/N=C/c1ccc(O)c(O)c1O	41*	19*	26*	53*	39*	60*	24	0	BSA probe FL=-16;TCR-CD3 inh conf=65*
O=[N+]([O-])c1cc([N+](=O)[O-])c2c(=Nc3ccccc3)n(-c3ccccc3)n(O)c2c1	55*	25*	7	26*	42*	48*	48*	11
CC1Cc2cc(S(=O)(=O)N3CCC(C(=O)N(C)Cc4ccco4)CC3)ccc2N1C(=O)C1CCC1 (stereo unspecified)	-5	0	4	-2	-4	nt	nt	nt
CC(=O)Nc1ccc(S(=O)(=O)NC2=C(N3CCN(c4ccc(F)cc4)CC3)C(=O)c3ccccc3C2=O)cc1	22	25*	0	0	55*	71*	nt	24*
Nc1c(C(=O)Nc2ccccc2)sc2nc3c(c(-c4ccco4)c12)CCC3	14	1	7	-7	7	nt	nt	nt
CC(C)CNC(=O)C1Nc2ccc(OC(F)(F)F)cc2C2C=CCC12 (stereo unspecified)	11	4	14	-8	9	nt	nt	nt
COc1ccccc1/C=N/NC(=O)c1c(-c2ccccc2)noc1C	-6	-1	-6	-1	-3	nt	nt	nt
Cc1ccc(NC(=O)c2sc3nc4c(c(-c5ccco5)c3c2N)CCC4)cc1	15	5	6	-1	-7	nt	nt	nt
CC(=O)OCCN1CCN(C(=O)CN2C(=O)NC(c3ccccc3)(c3ccccc3)C2=O)CC1	5	-4	2	2	2	nt	nt	nt
Cc1cc(Br)cn2c(Cc3ccccc3C(F)(F)F)c(-c3ccccc3)nc12	-6	-4	0	0	nt	nt	nt	nt
COc1ccc(C(=O)CSc2nnc(-c3ccco3)c(-c3ccco3)n2)cc1	19	19*	27*	16	37*	-4	nt	7	PRMT1 inh conf=74*
